Experimental data pooled from the literature.
Lines come from different studies, so protocols differ.

| SMILES | cell line | test | conditions | endpoint | result |
| --- | --- | --- | --- | --- | --- |
| CC[C@@H]1C=CC(=O)O[C@@H]1C[C@@H](O)[C@H](C)[C@H](OC)[C@@H](C)Cc1ccccc1 | OVCAR-5 | cell growth or viability, MTT | 48 h | GI50 | 57.5 nM |
| C[C@]12CC[C@@H]3c4ccc(O)cc4CC[C@H]3[C@@H]1CC[C@@H]2O | Capan-2 | cell growth or viability, ATP luminescence | 72 h | EC90 | 150000 nM |
| CC#CC(=O)N1CC[C@@H](n2cc(-c3ccc(Oc4c(F)cccc4F)cc3)c3c(N)n[nH]c(=O)c32)C1 | Granta-519 | cell growth or viability, ATP luminescence | 72 h | GI50 | 2690 nM |
| CC/C(=C(\c1ccccc1)c1ccc(OCCN(C)C)cc1)c1ccccc1 | Capan-2 | cell growth or viability, ATP luminescence | 72 h | EC90 | 25800 nM |
| CC[C@@H]1C=CC(=O)O[C@@H]1C[C@@H](OC)[C@H](C)[C@H](OC)[C@@H](C)Cc1ccc(F)cc1 | OVCAR-5 | cell growth or viability, MTT | 48 h | GI50 | 784 nM |
| COc1ccc(-c2ccc(-c3ccc(C(=N)N)nc3)s2)cc1Cl | OVCAR-5 | cell growth or viability, SRB |  | GI50 | 1860 nM |
| COc1cc(Nc2nccc(-c3cnn4nc(OC)ccc34)n2)cc(C(F)(F)F)c1 | BEN | cell growth or viability, ATP luminescence |  | IC50 | > 3000 nM |
| C=CC(=O)N1CCC[C@@H](n2nc(-c3ccc(Oc4ccccc4)cc3)c3c(N)ncnc32)C1 | Z-138 | cell growth or viability, ATP luminescence | 72 h | GI50 | 17200 nM |
| COc1ccc(S(=O)(=O)Nc2ccc3oc(-c4ccc(NC(=O)c5cccc(C)c5[N+](=O)[O-])cc4)nc3c2)cc1 | DLD-1 | colony formation |  | EC50 | 16000 nM |
